Assay type in all cases: cell-based
Assay [1] has as its target T1, Transient receptor potential cation channel subfamily V member 1 (Homo sapiens, UniProt Q8NER1). The assay can be described thus: Antagonist activity against human TRPV1 expressed in HEK293 cells assessed as inhibition of capsaicin-induced increase in intracellular Ca2+ concentration by Fluo-4-AM dye based spectrofluorimetry.
In assay [2] the target is T1, Transient receptor potential cation channel subfamily V member 1. As to the kind of experiment: Agonist activity at human TRPV1 expressed in HEK293 cells assessed as increase in intracellular Ca2+ concentration by Fluo-4-AM dye based spectrofluorimetry relative to ionomycin. The procedure, abridged: (§1)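 Same stably transfected HEK293 Fluo-4 calcium assay: human TRPV1, rat TRPM8. Tyrode's buffer pH 7.4, 25 °C, ex 488/em 516 nm. Efficacy is the compound-evoked [Ca2+]i rise normalized to the maximal Ca2+ influx from 4 µM ionomycin. Means of at least 3 determinations.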

For assay [3], the target named is Transient receptor potential cation channel subfamily M member 8 (Rattus norvegicus) (UniProt Q8R455). The assay can be described thus: Agonist activity at rat TRPM8 expressed in HEK293 cells assessed as increase in intracellular Ca2+ concentration by Fluo-4-AM dye based spectrofluorimetry relative to ionomycin. Put shortly: as §1
The target of assay [4] is Transient receptor potential cation channel subfamily M member 8 (Rattus norvegicus, UniProt Q8R455). As to the kind of experiment: Antagonist activity against rat TRPM8 expressed in HEK293 cells assessed as inhibition of icilin-induced increase in intracellular Ca2+ concentration by Fluo-4-AM dye based spectrofluorimetry.
The target of assay [5] is T2, Transient receptor potential cation channel subfamily A member 1 (Rattus norvegicus, UniProt Q6RI86). The assay can be described thus: Antagonist activity against rat TRPA1 expressed in HEK293 cells assessed as inhibition of AITC-induced increase in intracellular Ca2+ concentration by Fluo-4-AM dye based spectrofluorimetry.
For assay [6], the target named is T2, Transient receptor potential cation channel subfamily A member 1. As to the kind of experiment: Agonist activity at rat TRPA1 expressed in HEK293 cells assessed as increase in intracellular Ca2+ concentration by Fluo-4-AM dye based spectrofluorimetry.
For assay [7], the target named is T1, Transient receptor potential cation channel subfamily V member 1. As to the kind of experiment: Agonist activity at human TRPV1 expressed in HEK293 cells assessed as increase in intracellular Ca2+ concentration by Fluo-4-AM dye based spectrofluorimetry. The procedure, abridged:
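HEK293 stably expressing human TRPV1 or rat TRPM8, grown in EMEM with non-essential amino acids, 10% FBS, 2 mM glutamine, 37 °C, 5% CO2. Fluo-4-AM loaded 1 h at room temperature; cells in Tyrode's buffer pH 7.4, about 100,000 per stirred cuvette. Fluorescence (ex 488/em 516 nm) read at 25 °C before and after various compound concentrations. EC50 from sigmoidal variable-slope fit; at least 3 determinations.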

The structures appear in SMILES notation. Some results are limits rather than exact numbers.

Chain of Transient receptor potential cation channel subfamily M member 8 (Rattus norvegicus) (Q8R455 whole entry, looked up): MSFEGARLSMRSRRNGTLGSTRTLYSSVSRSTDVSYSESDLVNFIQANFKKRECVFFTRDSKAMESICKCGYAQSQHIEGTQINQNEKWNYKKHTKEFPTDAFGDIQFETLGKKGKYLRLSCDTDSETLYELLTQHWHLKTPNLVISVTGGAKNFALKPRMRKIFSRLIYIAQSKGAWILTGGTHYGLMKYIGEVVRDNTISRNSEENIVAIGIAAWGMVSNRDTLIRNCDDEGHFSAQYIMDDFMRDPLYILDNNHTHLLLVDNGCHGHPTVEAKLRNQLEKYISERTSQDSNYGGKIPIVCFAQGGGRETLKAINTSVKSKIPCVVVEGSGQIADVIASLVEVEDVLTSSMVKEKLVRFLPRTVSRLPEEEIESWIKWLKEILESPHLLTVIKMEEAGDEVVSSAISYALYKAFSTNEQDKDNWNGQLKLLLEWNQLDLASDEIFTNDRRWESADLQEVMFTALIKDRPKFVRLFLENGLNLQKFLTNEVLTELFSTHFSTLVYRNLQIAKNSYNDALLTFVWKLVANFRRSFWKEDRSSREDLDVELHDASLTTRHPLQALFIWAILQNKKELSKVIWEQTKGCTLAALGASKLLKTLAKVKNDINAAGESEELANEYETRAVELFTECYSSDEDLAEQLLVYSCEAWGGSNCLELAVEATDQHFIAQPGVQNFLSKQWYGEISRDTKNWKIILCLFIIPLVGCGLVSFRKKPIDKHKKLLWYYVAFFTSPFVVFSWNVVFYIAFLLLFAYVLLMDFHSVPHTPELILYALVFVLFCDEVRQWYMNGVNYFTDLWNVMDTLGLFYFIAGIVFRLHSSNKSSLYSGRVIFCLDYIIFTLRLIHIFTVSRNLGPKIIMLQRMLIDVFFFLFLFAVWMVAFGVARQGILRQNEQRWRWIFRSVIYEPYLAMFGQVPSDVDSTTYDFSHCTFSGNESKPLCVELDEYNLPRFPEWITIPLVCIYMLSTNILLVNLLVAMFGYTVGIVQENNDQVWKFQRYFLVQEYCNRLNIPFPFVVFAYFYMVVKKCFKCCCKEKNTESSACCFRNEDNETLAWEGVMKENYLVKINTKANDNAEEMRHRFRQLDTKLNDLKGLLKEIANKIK
Chain of Transient receptor potential cation channel subfamily M member 8 (Q8R455 whole entry): as the sequence (Q8R455 whole entry, looked up) above
T1 sequence (Q8NER1 whole entry): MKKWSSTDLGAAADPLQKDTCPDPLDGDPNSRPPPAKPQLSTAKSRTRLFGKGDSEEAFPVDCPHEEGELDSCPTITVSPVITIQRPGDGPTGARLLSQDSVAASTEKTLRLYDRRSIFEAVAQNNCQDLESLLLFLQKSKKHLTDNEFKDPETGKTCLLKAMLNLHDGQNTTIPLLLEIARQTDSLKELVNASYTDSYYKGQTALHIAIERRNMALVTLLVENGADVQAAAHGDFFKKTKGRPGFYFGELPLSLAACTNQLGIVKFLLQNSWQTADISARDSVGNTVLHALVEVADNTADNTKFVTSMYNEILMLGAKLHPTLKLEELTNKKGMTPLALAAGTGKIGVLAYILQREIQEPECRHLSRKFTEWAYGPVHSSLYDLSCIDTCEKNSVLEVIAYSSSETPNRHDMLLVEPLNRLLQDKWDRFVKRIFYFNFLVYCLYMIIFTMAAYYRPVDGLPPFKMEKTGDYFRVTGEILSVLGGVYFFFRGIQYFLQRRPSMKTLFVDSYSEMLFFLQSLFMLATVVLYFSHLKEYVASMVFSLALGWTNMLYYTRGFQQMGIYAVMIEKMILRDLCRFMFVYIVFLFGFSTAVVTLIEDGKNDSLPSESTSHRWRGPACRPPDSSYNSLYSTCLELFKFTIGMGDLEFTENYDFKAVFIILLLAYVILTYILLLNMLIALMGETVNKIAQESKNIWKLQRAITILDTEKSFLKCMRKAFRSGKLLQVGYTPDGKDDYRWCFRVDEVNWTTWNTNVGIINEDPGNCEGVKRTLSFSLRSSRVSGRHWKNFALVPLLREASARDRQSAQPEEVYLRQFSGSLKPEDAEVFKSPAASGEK
T2 sequence (Q6RI86 whole entry): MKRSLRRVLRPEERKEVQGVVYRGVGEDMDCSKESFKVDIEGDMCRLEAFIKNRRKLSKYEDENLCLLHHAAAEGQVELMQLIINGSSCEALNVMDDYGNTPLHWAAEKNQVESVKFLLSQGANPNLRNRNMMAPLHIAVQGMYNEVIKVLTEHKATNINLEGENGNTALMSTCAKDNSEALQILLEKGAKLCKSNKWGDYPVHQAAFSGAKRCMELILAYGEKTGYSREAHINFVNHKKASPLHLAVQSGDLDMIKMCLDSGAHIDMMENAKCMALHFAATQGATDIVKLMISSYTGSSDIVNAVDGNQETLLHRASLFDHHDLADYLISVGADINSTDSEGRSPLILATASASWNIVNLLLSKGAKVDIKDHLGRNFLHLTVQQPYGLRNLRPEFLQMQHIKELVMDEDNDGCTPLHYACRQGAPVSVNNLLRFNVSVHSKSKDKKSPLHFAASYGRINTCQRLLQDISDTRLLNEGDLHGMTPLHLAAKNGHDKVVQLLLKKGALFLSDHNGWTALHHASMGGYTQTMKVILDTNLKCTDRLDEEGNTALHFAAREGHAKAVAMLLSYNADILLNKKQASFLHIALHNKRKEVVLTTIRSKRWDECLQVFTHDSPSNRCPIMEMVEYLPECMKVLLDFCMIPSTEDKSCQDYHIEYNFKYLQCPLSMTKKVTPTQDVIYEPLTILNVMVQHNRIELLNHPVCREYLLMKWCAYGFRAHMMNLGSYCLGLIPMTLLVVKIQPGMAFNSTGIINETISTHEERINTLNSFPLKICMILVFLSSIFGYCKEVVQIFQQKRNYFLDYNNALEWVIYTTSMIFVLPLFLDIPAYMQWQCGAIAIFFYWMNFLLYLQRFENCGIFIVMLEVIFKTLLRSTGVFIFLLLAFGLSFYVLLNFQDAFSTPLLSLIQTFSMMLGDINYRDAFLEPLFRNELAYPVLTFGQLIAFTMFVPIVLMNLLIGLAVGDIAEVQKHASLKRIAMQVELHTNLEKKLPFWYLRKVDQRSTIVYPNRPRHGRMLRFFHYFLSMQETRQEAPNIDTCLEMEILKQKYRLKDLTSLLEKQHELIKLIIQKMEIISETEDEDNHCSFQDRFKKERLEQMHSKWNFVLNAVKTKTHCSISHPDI

For the compound `CC(C)=CCC/C(C)=C\COC(=O)Cc1ccc(C)cc1`, the IC50 in assay [1] was more than 100 µM; in assay [4], 0.28 µM. The Efficacy in assay [2] and in assay [3] was less than 10% in each case.

Take `CC(=O)OC/C=C(/C)CCC=C(C)C` [NERYL ACETATE]: the IC50 in assay [5] is 20.7 µM; in assay [1], more than 100 µM; in assay [4], more than 100 µM. The Efficacy in assay [2] and in assay [3] was less than 10% throughout. Moreover, in assay [6], the EC50 stood at 13.3 µM.

For `CC(C)=CCC/C(C)=C/CNC(=O)NC1CCCCC1`, the figures for the IC50 in assay [5], in assay [1] and in assay [4] were 11.8 µM, 9.9 µM and more than 100 µM, respectively. The EC50 is 4.8 µM in assay [7] and 4.9 µM in assay [6]. In addition, the Efficacy is 36% in assay [2] and less than 10% in assay [3].

With `COc1ccc(CC(=O)OC/C=C(\C)CCC=C(C)C)cc1`, the IC50 in assay [5] was 0.38 µM; in assay [1], more than 100 µM; in assay [4], more than 100 µM. The figures for the EC50 in assay [7] and in assay [6] were 8 µM and 0.51 µM, respectively. For the same compound, the results for the Efficacy in assay [2] and in assay [3] were 13.2% and less than 10%, respectively.

`CC(C)=CCC/C(C)=C/CNC(=O)CCc1ccccc1`: the IC50 in assay [5] was 7.4 µM; in assay [1], more than 100 µM; in assay [4], 5.5 µM. Besides, the figures for the EC50 in assay [7] and in assay [6] were 16.2 µM and 7.5 µM, respectively. Moreover, the Efficacy is 10.5% in assay [2] and less than 10% in assay [3].

With `CC(C)=CCC/C(C)=C\COC(=O)Cc1ccc2ccccc2c1`, the IC50 is 0.18 µM in assay [5], more than 100 µM in assay [1] and more than 100 µM in assay [4]. The Efficacy in assay [2] and in assay [3] was less than 10% in each case. The EC50 in assay [6] turned out to be 0.081 µM.

In the case of `CC(C)=CCC/C(C)=C/COC(=O)Cc1ccc(Cl)cc1`, the IC50 in assay [5] is 0.13 µM; in assay [1], more than 100 µM; in assay [4], more than 100 µM. Besides, the Efficacy in assay [2] and in assay [3] was less than 10% in each case. For the same compound, in assay [6], the EC50 was determined as 0.12 µM.

For `CC(C)=CCC/C(C)=C/COC(=O)c1cc(C(F)(F)F)cc(C(F)(F)F)c1`, the IC50 in assay [5], in assay [1] and in assay [4] was more than 100 µM each time. In addition, the Efficacy in assay [2] and in assay [3] was less than 10% each time. Further, the EC50 in assay [6] amounted to 11.9 µM.

On to `CC(C)=CCC/C(C)=C\COC(=O)c1cccc(C)c1`, for which the IC50 in assay [5] is 0.14 µM; in assay [1] it was more than 100 µM; in assay [4], 30.8 µM. In addition, the Efficacy in assay [2] and in assay [3] was less than 10% each time. Moreover, the EC50 in assay [6] was determined as 0.14 µM.

In the case of `CC(C)=CCC/C(C)=C/CNC(=O)Nc1ccc(C(C)(C)C)cc1`, the IC50 in assay [5] is 0.57 µM; in assay [1] it was 76.8 µM; in assay [4] it was more than 100 µM. Moreover, the EC50 stood at 8.7 µM in assay [7] and 0.092 µM in assay [6]. Besides, the Efficacy in assay [2] was 21.9%; in assay [3] it was less than 10%.

On to `CC(C)=CCC/C(C)=C/COC(=O)Cc1ccc(C)cc1`, for which the IC50 was more than 100 µM in assay [1] and 5.8 µM in assay [4]. Further, the Efficacy in assay [2] and in assay [3] was less than 10% throughout.

Take `CC(C)=CCCC(C)CCOC(=O)Cc1ccc(Cl)cc1` (centres undefined): the IC50 in assay [1] was more than 100 µM; in assay [4], 0.83 µM. Moreover, the Efficacy in assay [2] and in assay [3] was less than 10% throughout.

Turning to `CC(C)=CCC/C(C)=C\CNC(=O)Cc1ccc(Cl)cc1`, the IC50 in assay [5] was 0.94 µM; in assay [1] it was 0.53 µM; in assay [4], 2.2 µM. Besides, the results for the EC50 in assay [7] and in assay [6] were 0.43 µM and 1 µM, respectively. In addition, the Efficacy in assay [2] was 57.9%; in assay [3] it was less than 10%.

For the compound `CC(C)=CCC/C(C)=C\COC(=O)Cc1ccc(Cl)cc1`, the concentration for half-maximal inhibition (IC50) in assay [5] was 0.013 µM; in assay [1], more than 100 µM; in assay [4], 0.75 µM. In addition, the Efficacy in assay [2] and in assay [3] was less than 10% throughout. The EC50 in assay [6] came to 0.016 µM.

Turning to `CC(C)=CCC/C(C)=C\COC(=O)Cc1cccc(I)c1`, the IC50 was 0.94 µM in assay [5], more than 100 µM in assay [1] and more than 100 µM in assay [4]. For the same compound, the Efficacy in assay [2] and in assay [3] was less than 10% each time. Moreover, the EC50 in assay [6] was found to be 0.1 µM.

On to `CC(C)=CCC/C(C)=C\CNC(=O)Nc1cccc(Cl)c1`, for which the IC50 in assay [5] was found to be 0.41 µM; in assay [1], 0.38 µM; in assay [4], 0.71 µM. Also, the EC50 in assay [7] worked out at 1.7 µM; in assay [6], 0.43 µM. For the same compound, the Efficacy was 20.1% in assay [2] and less than 10% in assay [3].

Regarding `CC(C)=CCC/C(C)=C\CNC(=O)NC1CCCCC1`, the IC50 in assay [5] stood at 4.4 µM; in assay [1], 15.7 µM; in assay [4] it was 30 µM. The results for the EC50 in assay [7] and in assay [6] were 8.9 µM and 2.65 µM, respectively. Besides, the Efficacy in assay [2] was 50.1%; in assay [3], less than 10%.

As for `CC(C)=CCC/C(C)=C\CNC(=O)CCc1ccccc1`, the concentration for half-maximal inhibition (IC50) in assay [5] was 13.9 µM; in assay [1] it was more than 100 µM; in assay [4], 2.2 µM. Moreover, the Efficacy in assay [2] and in assay [3] was less than 10% in each case. For the same compound, in assay [6], the EC50 worked out at 6.6 µM.

`CC(C)=CCC/C(C)=C\COC(=O)c1ccc(C#N)cc1`: the IC50 in assay [5] is 0.34 µM; in assay [1], more than 100 µM; in assay [4], more than 100 µM. Besides, the Efficacy in assay [2] and in assay [3] was less than 10% in each case. Moreover, the EC50 in assay [6] is 0.26 µM.

With `CC(C)=CCCC(C)CCOC(=O)Cc1ccc(C)cc1` (centres undefined), the half-maximal inhibitory concentration (IC50) in assay [1] is more than 100 µM; in assay [4], 2.4 µM. Moreover, the Efficacy in assay [2] and in assay [3] was less than 10% throughout.

Regarding `CC(C)=CCCC(C)CCOC(=O)CCc1ccccc1` (centres undefined), the IC50 was 0.34 µM in assay [5], more than 100 µM in assay [1] and more than 100 µM in assay [4]. Also, the Efficacy in assay [2] and in assay [3] was less than 10% throughout. The concentration for a half-maximal effect (EC50) in assay [6] was 0.16 µM.

On to `CC(C)=CCC/C(C)=C\COC(=O)CCc1ccccc1`, for which the results for the IC50 in assay [5], in assay [1] and in assay [4] were 0.11 µM, more than 100 µM and 0.29 µM, respectively. Also, the Efficacy in assay [2] and in assay [3] was less than 10% in each case. Also, in assay [6], the EC50 stood at 0.11 µM.

As for `CC(C)=CCCC(C)CCOC(=O)c1ccc(C)cc1` (centres undefined), the IC50 is 0.87 µM in assay [5], more than 100 µM in assay [1] and more than 100 µM in assay [4]. Also, the Efficacy in assay [2] and in assay [3] was less than 10% each time. Besides, the EC50 in assay [6] amounted to 0.28 µM.

As to `CC(C)=CCC/C(C)=C/COC(=O)c1cccc(C)c1`, the IC50 in assay [5] was 1.4 µM; in assay [1] it was more than 100 µM; in assay [4], more than 100 µM. Further, the Efficacy in assay [2] and in assay [3] was less than 10% throughout. Further, the EC50 in assay [6] was determined as 2.4 µM.

Consider `CC(C)=CCCC(C)CCO` (racemic) [CITRONELLOL], for which the IC50 in assay [5], in assay [1] and in assay [4] was more than 100 µM throughout. For the same compound, the Efficacy in assay [2] and in assay [3] was less than 10% each time. Besides, in assay [6], the half-maximal effective concentration (EC50) is more than 100 µM.

As for `COc1ccc(CC(=O)OC/C=C(/C)CCC=C(C)C)cc1`, the IC50 is 0.26 µM in assay [5], more than 100 µM in assay [1] and 9.7 µM in assay [4]. For the same compound, the Efficacy in assay [2] and in assay [3] was less than 10% throughout. Further, in assay [6], the EC50 came to 0.14 µM.

Regarding `CC(C)=CCC/C(C)=C\CO` [NEROL], the IC50 in assay [5], in assay [1] and in assay [4] was more than 100 µM in each case. For the same compound, the Efficacy in assay [2] and in assay [3] was less than 10% throughout. Besides, the EC50 in assay [6] was found to be 11.7 µM.

Consider `CC(C)=CCC/C(C)=C/COC(=O)c1ccc(C#N)cc1`, for which the IC50 in assay [5] was 0.73 µM; in assay [1], more than 100 µM; in assay [4] it was more than 100 µM. In addition, the Efficacy in assay [2] and in assay [3] was less than 10% each time. Besides, in assay [6], the EC50 was 0.48 µM.

With `CC(C)=CCC/C(C)=C\COC(=O)c1ccc(C)cc1`, the concentration for half-maximal inhibition (IC50) in assay [5] is 0.11 µM; in assay [1], more than 100 µM; in assay [4], 1.2 µM. The Efficacy in assay [2] and in assay [3] was less than 10% in each case. Moreover, the EC50 in assay [6] stood at 0.093 µM.

On to `CC(=O)OC/C=C(\C)CCC=C(C)C` [GERANYL ACETATE], for which the IC50 is 21.2 µM in assay [5], more than 100 µM in assay [1] and more than 100 µM in assay [4]. In addition, the Efficacy in assay [2] and in assay [3] was less than 10% in each case. Further, the EC50 in assay [6] is 25.8 µM.

The values are drawn from ChEMBL document CHEMBL3352014, “Effect of acyclic monoterpene alcohols and their derivatives on TRP channels” (Bioorg Med Chem Lett, 2014).
